Assay results published in ChEMBL document CHEMBL1154713, “Molecular iodine promoted synthesis of new pyrazolo[3,4-d]pyrimidine derivatives as potential antibacterial agents” (2010).

Assays:
Format in all cases: functional
[1] = tested on: Pseudomonas aeruginosa; assay: Antibacterial activity against Pseudomonas aeruginosa PTCC 1431 at 400 ug/ml after 24 hrs by disk diffusion sensitivity assay; conditions: PTCC 1431, 24 h, read-out: IZ
Procedure, shortened: (§1)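 Disc diffusion on Mueller–Hinton agar poured 5 mm deep, swabbed with 1.2 × 10⁸ CFU/mL bacterial suspension (0.5 McFarland). Compounds dissolved in DMF, diluted with ethanol to 100–600 µg/mL solutions, loaded onto 6.25 mm filter-paper discs. Discs placed in triplicate, incubated 24 h at 37 °C. Average inhibition zone reported, maximum across concentrations shown. Streptomycin used as standard.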

[2] = tested on: Bacillus subtilis; assay: Antibacterial activity against Bacillus subtilis PTCC 1365 at 400 ug/ml after 24 hrs by disk diffusion sensitivity assay; conditions: PTCC 1365, 24 h, read-out: IZ; procedure, shortened: as §1
[3] = Antibacterial activity against Escherichia coli HB101 BA 7601C at 400 ug/ml after 24 hrs by disk diffusion sensitivity assay; conditions: read-out: IZ; procedure, shortened: as §1
[4] = tested on: Staphylococcus aureus; assay: Antibacterial activity against Staphylococcus aureus PTCC 1074 at 400 ug/ml after 24 hrs by disk diffusion sensitivity assay; conditions: PTCC 1074, 24 h, read-out: IZ; procedure, shortened: as §1
[5] = tested on: Staphylococcus aureus; assay: Antibacterial activity against Staphylococcus aureus PTCC 1074 at 500 ug/ml after 24 hrs by disk diffusion sensitivity assay; conditions: PTCC 1074, 24 h, read-out: IZ; procedure, shortened: as §1
[6] = tested on: Bacillus subtilis; assay: Antibacterial activity against Bacillus subtilis PTCC 1365 at 500 ug/ml after 24 hrs by disk diffusion sensitivity assay; conditions: PTCC 1365, 24 h, read-out: IZ; procedure, shortened: as §1
[7] = Antibacterial activity against Escherichia coli HB101 BA 7601C at 500 ug/ml after 24 hrs by disk diffusion sensitivity assay; conditions: read-out: IZ; procedure, shortened: as §1
[8] = tested on: Pseudomonas aeruginosa; assay: Antibacterial activity against Pseudomonas aeruginosa PTCC 1431 at 500 ug/ml after 24 hrs by disk diffusion sensitivity assay; conditions: PTCC 1431, 24 h, read-out: IZ; procedure, shortened: as §1
[9] = tested on: Pseudomonas aeruginosa; assay: Antibacterial activity against Pseudomonas aeruginosa PTCC 1431 at 10 ug/ml after 24 hrs by disk diffusion sensitivity assay; conditions: PTCC 1431, 24 h, read-out: IZ
[10] = tested on: Staphylococcus aureus; assay: Antibacterial activity against Staphylococcus aureus PTCC 1074 at 10 ug/ml after 24 hrs by disk diffusion sensitivity assay; conditions: PTCC 1074, 24 h, read-out: IZ
[11] = tested on: Bacillus subtilis; assay: Antibacterial activity against Bacillus subtilis PTCC 1365 at 10 ug/ml after 24 hrs by disk diffusion sensitivity assay; conditions: PTCC 1365, 24 h, read-out: IZ
[12] = Antibacterial activity against Escherichia coli HB101 BA 7601C at 10 ug/ml after 24 hrs by disk diffusion sensitivity assay; conditions: read-out: IZ
[13] = Antibacterial activity against Escherichia coli HB101 BA 7601C at 100 ug/ml after 24 hrs by disk diffusion sensitivity assay; conditions: read-out: IZ; procedure, shortened: as §1
[14] = tested on: Pseudomonas aeruginosa; assay: Antibacterial activity against Pseudomonas aeruginosa PTCC 1431 at 100 ug/ml after 24 hrs by disk diffusion sensitivity assay; conditions: PTCC 1431, 24 h, read-out: IZ; procedure, shortened: as §1
[15] = tested on: Staphylococcus aureus; assay: Antibacterial activity against Staphylococcus aureus PTCC 1074 at 100 ug/ml after 24 hrs by disk diffusion sensitivity assay; conditions: PTCC 1074, 24 h, read-out: IZ; procedure, shortened: as §1
[16] = tested on: Bacillus subtilis; assay: Antibacterial activity against Bacillus subtilis PTCC 1365 at 100 ug/ml after 24 hrs by disk diffusion sensitivity assay; conditions: PTCC 1365, 24 h, read-out: IZ; procedure, shortened: as §1
[17] = tested on: Staphylococcus aureus; assay: Antibacterial activity against Staphylococcus aureus PTCC 1074 at 300 ug/ml after 24 hrs by disk diffusion sensitivity assay; conditions: PTCC 1074, 24 h, read-out: IZ; procedure, shortened: as §1
[18] = tested on: Pseudomonas aeruginosa; assay: Antibacterial activity against Pseudomonas aeruginosa PTCC 1431 at 300 ug/ml after 24 hrs by disk diffusion sensitivity assay; conditions: PTCC 1431, 24 h, read-out: IZ; procedure, shortened: as §1
[19] = Antibacterial activity against Escherichia coli HB101 BA 7601C at 300 ug/ml after 24 hrs by disk diffusion sensitivity assay; conditions: read-out: IZ; procedure, shortened: as §1
[20] = tested on: Bacillus subtilis; assay: Antibacterial activity against Bacillus subtilis PTCC 1365 at 300 ug/ml after 24 hrs by disk diffusion sensitivity assay; conditions: PTCC 1365, 24 h, read-out: IZ; procedure, shortened: as §1
[21] = Antibacterial activity against Escherichia coli HB101 BA 7601C at 200 ug/ml after 24 hrs by disk diffusion sensitivity assay; conditions: read-out: IZ; procedure, shortened: as §1
[22] = tested on: Pseudomonas aeruginosa; assay: Antibacterial activity against Pseudomonas aeruginosa PTCC 1431 at 200 ug/ml after 24 hrs by disk diffusion sensitivity assay; conditions: PTCC 1431, 24 h, read-out: IZ; procedure, shortened: as §1
[23] = tested on: Staphylococcus aureus; assay: Antibacterial activity against Staphylococcus aureus PTCC 1074 at 200 ug/ml after 24 hrs by disk diffusion sensitivity assay; conditions: PTCC 1074, 24 h, read-out: IZ; procedure, shortened: as §1
[24] = tested on: Bacillus subtilis; assay: Antibacterial activity against Bacillus subtilis PTCC 1365 at 200 ug/ml after 24 hrs by disk diffusion sensitivity assay; conditions: PTCC 1365, 24 h, read-out: IZ; procedure, shortened: as §1

`O=c1[nH]c(-c2ccc(Cl)cc2)nc2c1cnn2-c1ccc([N+](=O)[O-])cc1[N+](=O)[O-]` showed a zone of inhibition at 400 µg/mL [1] of 8 mm, a zone of inhibition at 400 µg/mL [2] of 15 mm and a zone of inhibition at 400 µg/mL [3] of 10.5 mm. It also gave a zone of inhibition at 400 µg/mL [4] of 8.5 mm.
In the case of `O=c1[nH]c(-c2cccc(O)c2)nc2c1cnn2-c1ccc([N+](=O)[O-])cc1[N+](=O)[O-]`, the zone of inhibition at 500 µg/mL [5] is reported as 16 mm, the zone of inhibition at 500 µg/mL [6] is reported as 12 mm and the zone of inhibition at 500 µg/mL [7] is reported as 12 mm. For the same compound, the zone of inhibition at 500 µg/mL [8] was 9.5 mm.
With `O=c1[nH]c(-c2ccccc2O)nc2c1cnn2-c1ccc([N+](=O)[O-])cc1[N+](=O)[O-]` the zone of inhibition at 500 µg/mL [5] was 9 mm, the zone of inhibition at 500 µg/mL [6] was 9 mm and the zone of inhibition at 500 µg/mL [7] was 7 mm. The zone of inhibition at 500 µg/mL [8] was 16 mm.
With `CN[C@@H]1[C@H](O[C@H]2[C@H](O[C@H]3[C@H](O)[C@@H](O)[C@H](N=C(N)N)[C@@H](O)[C@@H]3N=C(N)N)O[C@@H](C)[C@]2(O)C=O)O[C@@H](CO)[C@H](O)[C@H]1O` [STREPTOMYCIN] the zone of inhibition at 10 µg/mL [9] was 10 mm, the zone of inhibition at 10 µg/mL [10] was 15 mm and the zone of inhibition at 10 µg/mL [11] was 10 mm. It also gave a zone of inhibition at 10 µg/mL [12] of 17 mm.
Work on `COc1cccc(-c2nc3c(cnn3-c3ccc([N+](=O)[O-])cc3[N+](=O)[O-])c(=O)[nH]2)c1` yielded a zone of inhibition at 100 µg/mL [13] of 11.5 mm, a zone of inhibition at 100 µg/mL [14] of 12.5 mm and a zone of inhibition at 100 µg/mL [15] of 9 mm. The zone of inhibition at 100 µg/mL [16] was 8 mm.
`COc1ccc(-c2nc3c(cnn3-c3ccc([N+](=O)[O-])cc3[N+](=O)[O-])c(=O)[nH]2)cc1` showed a zone of inhibition at 100 µg/mL [13] of 9.5 mm, a zone of inhibition at 100 µg/mL [14] of 12.5 mm and a zone of inhibition at 100 µg/mL [15] of 10 mm. The zone of inhibition at 100 µg/mL [16] was 10 mm.
For `O=c1[nH]c(-c2cccc([N+](=O)[O-])c2)nc2c1cnn2-c1ccc([N+](=O)[O-])cc1[N+](=O)[O-]`, the zone of inhibition at 400 µg/mL [1] was 9 mm, the zone of inhibition at 400 µg/mL [2] was 11 mm and the zone of inhibition at 400 µg/mL [3] was 8 mm. The zone of inhibition at 400 µg/mL [4] was 15 mm.
For `O=c1[nH]c(-c2ccc(Br)cc2)nc2c1cnn2-c1ccc([N+](=O)[O-])cc1[N+](=O)[O-]`, the zone of inhibition at 100 µg/mL [13] was 17 mm, the zone of inhibition at 100 µg/mL [14] was 10 mm and the zone of inhibition at 100 µg/mL [15] was 9 mm. For the same compound, the zone of inhibition at 100 µg/mL [16] was 9 mm.
For `O=c1[nH]c(-c2ccc([N+](=O)[O-])cc2)nc2c1cnn2-c1ccc([N+](=O)[O-])cc1[N+](=O)[O-]`, the zone of inhibition at 300 µg/mL [17] was 8.5 mm, the zone of inhibition at 300 µg/mL [18] was 13.5 mm and the zone of inhibition at 300 µg/mL [19] was 9 mm. For the same compound, the zone of inhibition at 300 µg/mL [20] was 9 mm.
With `O=c1[nH]c(-c2ccccc2)nc2c1cnn2-c1ccc([N+](=O)[O-])cc1[N+](=O)[O-]` the zone of inhibition at 400 µg/mL [1] was 9.5 mm, the zone of inhibition at 400 µg/mL [2] was 10 mm and the zone of inhibition at 400 µg/mL [3] was 15 mm. The zone of inhibition at 400 µg/mL [4] was 9 mm.
`Cc1ccc(-c2nc3c(cnn3-c3ccc([N+](=O)[O-])cc3[N+](=O)[O-])c(=O)[nH]2)cc1` gave a zone of inhibition at 200 µg/mL [21] of 9 mm, a zone of inhibition at 200 µg/mL [22] of 7.5 mm and a zone of inhibition at 200 µg/mL [23] of 13 mm. For the same compound, the zone of inhibition at 200 µg/mL [24] was 9 mm.
